DAGLB inhibitor: DAGLB lipase inhibitors, primary screen, biochemical, fluorescence, HTS; Diacylglycerol lipase-beta (Homo sapiens), Q8NCG7; HEK293T DAGLB membrane lysate, EnzChek fluorogenic substrate; inhibition, % at 5.17 µM; 340,000 compounds, 0.059% hits; AID 504411, 2011; in the data active means inhibition above about 34%;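 further: 0% = enzyme with vehicle and 100% = wells lacking enzyme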
Target sequence (Q8NCG7 whole entry, looked up): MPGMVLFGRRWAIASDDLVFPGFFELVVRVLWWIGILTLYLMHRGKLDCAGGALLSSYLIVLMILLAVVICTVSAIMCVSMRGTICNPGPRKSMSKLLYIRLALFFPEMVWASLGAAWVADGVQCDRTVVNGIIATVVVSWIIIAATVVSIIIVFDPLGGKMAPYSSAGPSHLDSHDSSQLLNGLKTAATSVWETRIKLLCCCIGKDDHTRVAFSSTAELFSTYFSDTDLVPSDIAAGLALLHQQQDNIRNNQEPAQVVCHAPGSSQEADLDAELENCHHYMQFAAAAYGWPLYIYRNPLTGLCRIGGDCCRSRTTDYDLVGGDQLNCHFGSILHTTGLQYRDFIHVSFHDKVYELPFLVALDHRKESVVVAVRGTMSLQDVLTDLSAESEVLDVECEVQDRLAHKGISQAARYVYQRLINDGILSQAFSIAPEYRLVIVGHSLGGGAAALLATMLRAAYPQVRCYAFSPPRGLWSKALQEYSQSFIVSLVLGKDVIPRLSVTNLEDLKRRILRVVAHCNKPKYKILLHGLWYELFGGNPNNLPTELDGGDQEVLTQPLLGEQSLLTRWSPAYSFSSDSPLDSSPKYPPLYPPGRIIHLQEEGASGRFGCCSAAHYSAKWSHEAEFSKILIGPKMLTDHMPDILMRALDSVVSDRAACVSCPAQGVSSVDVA
FAS TE block: FAS thioesterase domain inhibitors, primary screen, biochemical, fluorescence intensity, uHTS; recombinant FAS-TE, OMFH fluorogenic substrate, fluorescence endpoint; 360,000 compounds, 0.67% hits; Fatty acid synthase (Homo sapiens), P49327; AID 602261, 2012; inhibition, % at 15 µM;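 active means compounds whose normalised, plate-corrected inhibition of enzyme fluorescence in the single-dose primary screen is 50% or more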;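 further: 0% = DMSO with enzyme and 100% = substrate without enzyme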
MT1-MMP act inh: blockers of MT1-MMP proenzyme processing, primary screen, HT1080 RFP-PRO-GFP cells, GFP/RFP fluorescence; 360,000 compounds, 0.061% hits; Matrix metalloproteinase-14 (Homo sapiens), P50281; GFP/RFP ratio fluorescence, overnight; percent of plate control window, DMSO zero; GFP/RFP ratio change, % at 20 µM;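 active means GFP/RFP ratio change of at least 30% with cell ATP level not reduced by more than half and red fluorescence within 50% of control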
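Assay system: HT1080 RFP-PRO-GFP cells. Benchmarks: DMSO vehicle wells and RFP-L50D-GFP reporter cell wells. Times: overnight cell settling, then overnight compound exposure, 37 °C, 5% CO2. Compound: 20 µM single dose, 1% DMSO. Read-out basis: GFP/RFP fluorescence ratio.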
SKN-1 block: suppressors of acrylamide-induced Pgst-4::GFP reporter in worms, primary screen, SKN-1 inhibitor project, whole organism, uHTS, GFP/RFP fluorescence ratio, strain VP596; 360,000 compounds, 0.49% hits; AID 624304, 2012; C. elegans VP596 Pgst-4::GFP/RFP ratio, 24 h; inhibition, % at 21.8 µM;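 active means interference check ratio from 0.5 to 1.5 plus GFP to RFP signal ratio inhibition reaching or exceeding a fixed threshold, cut at about 30% in these data, passing the limit was not always enough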
iPSC survival up: enhancers of single-cell hiPSC survival, primary screen, ATPlite luminescence; 100% = ROCK inhibitor wells, 0% = DMSO; survival enhancement, % at 20 µM; 360,000 compounds, 0.044% hits; AID 602274, 2012; in the data active means survival enhancement above about 18%;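 further: cells exposed to compounds for 16 hours before the ATP read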
The depositor's hits bear a star; ! = not confirmed by another sample. The list is not random: actives were taken first. Their share in the collection is about 1.3%.

Results for COC(=O)c1ccc(Cn2c(C)c(C(=O)NCc3cccs3)sc2=O)o1 ?
FAS TE block: -2.7; MT1-MMP act inh: 1.5; SKN-1 block: 2.8; iPSC survival up: -2.4

What do the screens show for `CC1(C)CC(=O)c2sc(NC(=O)c3ccco3)nc2C1`?
DAGLB inhibitor: -4.2; FAS TE block: -4.1; MT1-MMP act inh: 0.3; SKN-1 block: 10.2; iPSC survival up: -3.3

What do the screens show for `Cc1ccc(S(=O)(=O)c2nnn3c2nc(N2CCOCC2)c2ccccc23)cc1C`?
DAGLB inhibitor: -1.5; FAS TE block: 40.7; MT1-MMP act inh: -1.9; SKN-1 block: 7.8; iPSC survival up: -0.5

What do the screens show for `NS(=O)(=O)c1ccc(CCNC(=O)COC(=O)C2COc3ccccc3O2)cc1` (centres undefined)?
DAGLB inhibitor: -3.3; FAS TE block: -11.4; MT1-MMP act inh: -1.0; SKN-1 block: -24.8; iPSC survival up: -1.6

Results for S=P(c1ccc(N2CCOCC2)cc1N1CCOCC1)(N1CCOCC1)N1CCOCC1 ?
DAGLB inhibitor: -2.7; FAS TE block: -4.9; MT1-MMP act inh: -0.4; SKN-1 block: 44.0*; iPSC survival up: -0.1

What do the screens show for `Cc1cc2ccccc2n1CCNC(=O)C1CCCC1`?
DAGLB inhibitor: 2.3; FAS TE block: -7.3; MT1-MMP act inh: 56.1; SKN-1 block: 37.5*; iPSC survival up: 2.0

How did CC(C)CC1Nc2ncnc(N3CCN(c4ccccc4)CC3)c2N(Cc2ccccc2)C1=O (centres undefined) do in these assays?
DAGLB inhibitor: -0.3; FAS TE block: 15.9; MT1-MMP act inh: -12.5; SKN-1 block: -4.5; iPSC survival up: 22.6*!

How did Cc1ccc2nc(CSc3nc(C)cc(C)c3C#N)[nH]c2c1 do in these assays?
DAGLB inhibitor: 0.6; FAS TE block: 78.5*; MT1-MMP act inh: 4.9; SKN-1 block: 9.9; iPSC survival up: -4.5

What do the screens show for `CCCCCCC[C@@H](C/C=C/CCC(=O)N(C)C/C(=C/Cl)C/C(=C\C(=O)N1CC(OC)=CC1=O)OC)OC`?
DAGLB inhibitor: -3.1; FAS TE block: 20.6; MT1-MMP act inh: 3.1; SKN-1 block: 0.9; iPSC survival up: 34.8*

How did OC1C2COC(O2)C2OC(c3ccccc3)OC12 (centres undefined) do in these assays?
FAS TE block: 3.5; MT1-MMP act inh: 0.8; SKN-1 block: -7.2; iPSC survival up: -1.4

What do the screens show for `O=C(NC1CCCCC1)C(CCc1ccccc1)N1CCc2ccccc2C1` (centres undefined)?
FAS TE block: 15.1; MT1-MMP act inh: -2.4; SKN-1 block: 13.5; iPSC survival up: -1.6

Results for Cc1cc(Br)cn2c(Cc3cccc(F)c3)c(-c3ccc(C#N)cc3)nc12 ?
FAS TE block: 22.1; MT1-MMP act inh: -2.6; SKN-1 block: 11.4; iPSC survival up: -0.7

Results for CN1/C(=C/C(=S)NC(=O)C2CCC2)C(C)(C)c2ccccc21 ?
DAGLB inhibitor: 6.5; FAS TE block: 3.5; MT1-MMP act inh: -17.3; SKN-1 block: 41.2*; iPSC survival up: 0.0

What do the screens show for `CC(=O)Nc1ccc(-c2ccnc3c2CC(C(=O)NCc2ccccc2)O3)cc1` (centres undefined)?
FAS TE block: -1.8; MT1-MMP act inh: 14.4; SKN-1 block: -8.7; iPSC survival up: -0.8

Results for CCCCn1c(=O)[nH]c(=O)c2c1nc(Cn1ncc(Cl)c(Cl)c1=O)n2CCC ?
DAGLB inhibitor: 3.6; FAS TE block: 9.9; MT1-MMP act inh: -12.5; SKN-1 block: -14.4; iPSC survival up: 20.0*

Results for Cc1cc(NC(=O)c2ccco2)ccc1-n1cnnn1 ?
DAGLB inhibitor: -0.8; FAS TE block: -7.4; MT1-MMP act inh: 2.6; SKN-1 block: 61.3*; iPSC survival up: -2.8

Results for CCCCNC(=O)C(NC(=O)c1cccnc1)C(=O)c1ccccc1 (centres undefined) ?
FAS TE block: -12.0; MT1-MMP act inh: 1.4; SKN-1 block: -0.6; iPSC survival up: -0.3

What do the screens show for `Cc1c(C(=O)N2CCN(S(=O)(=O)c3ccccc3F)CC2)oc2c(Cl)cccc12`?
DAGLB inhibitor: -8.4; FAS TE block: 31.2; SKN-1 block: 44.7*; iPSC survival up: -0.1

Results for CCCC(NCC(O)COc1ccc(-c2ccccc2)cc1)c1ccccc1 (centres undefined) ?
DAGLB inhibitor: -1.5; FAS TE block: 1.7; MT1-MMP act inh: -4.6; SKN-1 block: 58.0*; iPSC survival up: -0.2

Results for COC(=O)C1=C(C)NC(C)=C(C(=O)OC)C1c1ccc(OC(=O)c2ccco2)cc1 ?
DAGLB inhibitor: -1.6; FAS TE block: 3.1; MT1-MMP act inh: 4.2; SKN-1 block: 35.5*; iPSC survival up: 14.2

What do the screens show for `O=C(Nc1nccs1)c1ccc2ccccc2n1`?
DAGLB inhibitor: -3.4; FAS TE block: 4.1; MT1-MMP act inh: 3.1; SKN-1 block: 57.0*; iPSC survival up: -0.2

Results for COC(=O)N(C)C[C@H]1OCc2cn(nn2)CCCC(=O)N([C@@H](C)CO)C[C@@H]1C ?
FAS TE block: -12.5; MT1-MMP act inh: 1.9; SKN-1 block: 5.2; iPSC survival up: 3.5

What do the screens show for `Cc1ccc(-c2cc(C(F)F)n3ncc(C(=O)N4CCN(c5cccc(C)c5C)CC4)c3n2)cc1`?
DAGLB inhibitor: -0.5; FAS TE block: 38.0; MT1-MMP act inh: -9.9; SKN-1 block: 38.6*; iPSC survival up: -1.5

Results for Cc1ccc(S(=O)(=O)NC(=O)C2(C)CCN2C(=O)c2ccc(C(F)(F)F)nc2C)cc1 (centres undefined) ?
FAS TE block: -4.6; MT1-MMP act inh: -2.2; SKN-1 block: 15.7; iPSC survival up: -0.9

Results for O=C(Nc1cc2nn(-c3ccccc3)nc2cc1Cl)c1ccco1 ?
DAGLB inhibitor: -4.8; FAS TE block: 5.4; MT1-MMP act inh: 6.7; SKN-1 block: 45.1*; iPSC survival up: -1.7

Results for COc1ccc(-c2ccc(/C=C3\C(=O)N(c4ccccc4)N=C3c3ccccc3)o2)c([N+](=O)[O-])c1 ?
DAGLB inhibitor: -1.2; FAS TE block: -3.3; MT1-MMP act inh: 0.0; SKN-1 block: 14.8; iPSC survival up: 2.4

What do the screens show for `c1ccc(-c2cc3c(N4CCOCC4)ncnc3s2)cc1`?
DAGLB inhibitor: -3.2; FAS TE block: 8.3; MT1-MMP act inh: -6.7; SKN-1 block: 38.0*; iPSC survival up: -0.8

How did Cc1ccc([N+](=O)[O-])cc1S(=O)(=O)Nc1cccc(-c2ccc(N3CCOCC3)nn2)c1 do in these assays?
DAGLB inhibitor: 3.4; FAS TE block: 14.2; MT1-MMP act inh: 1.6; SKN-1 block: 11.5; iPSC survival up: -0.4

What do the screens show for `O=C(CN1C(=O)NC2(CCCC2)C1=O)Nc1cc(S(=O)(=O)N2CCOCC2)ccc1OCC(F)(F)F`?
DAGLB inhibitor: -2.1; FAS TE block: -4.1; MT1-MMP act inh: 1.6; SKN-1 block: 40.3*; iPSC survival up: 0.0

Screening results from PubChem BioAssay.
